The values that follow come from ChEMBL document CHEMBL1137735, “Novel 4H-1,3,4-oxadiazin-5(6H)-ones with hydrophobic and long alkyl chains: design, synthesis, and bioactive diversity on inhibition of monoamine oxidase, chitin biosynthesis and tumor cell” (Eur J Med Chem, 2009).

The source made the active and inactive calls. The calls are words filed in the database; no cut-off is given here.

The test system of experiment [1] is Saccharomyces cerevisiae. Put plainly: Inhibition of chitin synthase-mediated chitin synthesis in yeast by high throughput assay. Summed up:
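Enzyme source is Saccharomyces cerevisiae cell extract, run in a modified non-radioactive chitin synthase assay; five serial dilutions per compound tested to follow concentration dependence.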

The subject of experiment [2] is Saccharomyces cerevisiae. Nature of the experiment: Inhibition of chitin synthase-mediated chitin synthesis in yeast at 250 uM by high throughput assay. In short, it runs like this:
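Yeast Saccharomyces cerevisiae cell extracts used as chitin synthase source in a modified non-radioactive chitin synthase assay; compounds screened at a single fixed level.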

The species entered for experiment [3] is Rattus norvegicus. Put plainly: Inhibition of rat brain mitochondrial MAO at 0.008 mmol/L by kynuramine fluorimetric assay.
The species entered for experiment [4] is Rattus norvegicus. Put plainly: Inhibition of rat brain mitochondrial MAO at 0.08 mmol/L by kynuramine fluorimetric assay.
For experiment [5], the species on record is Rattus norvegicus. Put plainly: Inhibition of rat brain mitochondrial MAO at 0.8 mmol/L by kynuramine fluorimetric assay.
Experiment [6] is described as follows: Inhibition of rat brain mitochondrial MAO by kynuramine fluorimetric assay.
In a further experiment the test system is A549. Put plainly: Cytotoxicity against human A549 cells by SRB assay. In kind it is functional, cell-based. In short, it runs like this: (§1)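 Growth inhibition of human lung A-549 and prostate PC-3 cancer cell lines, read out by sulforhodamine B dye staining; IC50 taken as the concentration giving 50% inhibition.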
The next experiment has as its system PC-3. Nature of the experiment: Cytotoxicity against human PC3 cells by SRB assay. The experiment is classed as functional, cell-based. Summed up: as §1
Experiment [7] is filed under the species Rattus norvegicus. Nature of the experiment: Inhibition of rat brain mitochondrial MAO at 0.01 mmol/L by kynuramine fluorimetric assay.
For experiment [8], the species on record is Rattus norvegicus. Put plainly: Inhibition of rat brain mitochondrial MAO at 0.1 mmol/L by kynuramine fluorimetric assay.
The species entered for experiment [9] is Rattus norvegicus. Put plainly: Inhibition of rat brain mitochondrial MAO at 1 mmol/L by kynuramine fluorimetric assay.

As to `C[C@@H]([C@H](N)C(=O)N[C@H](C(=O)O)[C@H]1O[C@@H](n2ccc(=O)[nH]c2=O)[C@H](O)[C@@H]1O)[C@H](O)c1ccc(O)cn1`, in the experiment on Saccharomyces cerevisiae [1], the inhibition result was “Dose-dependent effect”.

For `CCCCOC(=O)CCN1N=C(c2cccc(C)c2)OCC1=O`, the values for the inhibition in the experiment on Saccharomyces cerevisiae [2] and in the experiment on Saccharomyces cerevisiae [1] were 95% and “Dose-dependent effect”, respectively.

For the compound `CCCCC(CCCC)N1N=C(c2cc(C)cc(C)c2)OCC1=O`, the inhibition result with Saccharomyces cerevisiae [2] was “Active”.

For the compound `CCCCC(CCCC)N1N=C(c2ccc3c(c2)OCO3)OCC1=O`, the inhibition entry in the experiment with Saccharomyces cerevisiae [2] was “Active”.

As to `CCCCC(CCCC)N1N=C(c2ccc(Cl)cc2Cl)OCC1=O`, in the experiment on Saccharomyces cerevisiae [2], the inhibition result was “Active”.

On to `CCCCC(CCCC)N1N=C(c2cc(OC)c(OC)c(OC)c2)OCC1=O`, for which the inhibition in the experiment listed under Rattus norvegicus [3] was found to be 14%; in the experiment filed under Rattus norvegicus [4], 23.5%; in the experiment listed under Rattus norvegicus [5] it was 61.4%. In addition, the IC50 was 410 µM in experiment [6], 9.91 µM with A549 and 14.4 µM with PC-3. In addition, the inhibition result with Saccharomyces cerevisiae [2] is “Active”.

Take `CCCCC(CCCC)NNC(=O)c1ccccc1Cl`: the inhibition worked out at 6.4% in the experiment filed under Rattus norvegicus [7], 5.13% in the experiment listed under Rattus norvegicus [8] and 14.2% in the experiment listed under Rattus norvegicus [9].

On to `CCc1ccc(C2=NN(CCC#N)C(=O)CO2)cc1`, for which the inhibition in the experiment filed under Rattus norvegicus [3] amounted to 9.73%; in the experiment listed under Rattus norvegicus [4] it was 25.5%; in the experiment listed under Rattus norvegicus [5], 59.7%. The IC50 in experiment [6] was 430 µM; with A549, more than 100 µM; in the experiment on PC-3, more than 100 µM. Further, in the experiment on Saccharomyces cerevisiae [2], the inhibition entry is “Active”.

With `CCCCC(CCCC)N1N=C(c2ccc(Cl)cc2)OCC1=O`, the inhibition turned out to be 11.2% in the experiment listed under Rattus norvegicus [3], 28.2% in the experiment listed under Rattus norvegicus [4] and 58.8% in the experiment listed under Rattus norvegicus [5]. In addition, the IC50 is 420 µM in experiment [6] and 24.8 µM in the experiment with A549. Also, in the experiment with Saccharomyces cerevisiae [2], the inhibition entry was “Active”.

With `CCCCC(CCCC)NNC(=O)c1ccc(Cl)cc1Cl`, the inhibition in the experiment filed under Rattus norvegicus [7] was found to be 9.33%; in the experiment filed under Rattus norvegicus [8], 3.52%; in the experiment filed under Rattus norvegicus [9] it was 10.5%.

`O=C(NC(=O)c1c(F)cccc1F)Nc1ccc(Cl)cc1`: in the experiment with Saccharomyces cerevisiae [2], the inhibition entry is “inactive”.

As for `CCCCC(CCCC)NNC(=O)c1cc(OC)c(OC)c(OC)c1`, the IC50 in [6] stood at 2300 µM. The inhibition in the experiment listed under Rattus norvegicus [7] was found to be 4.67%; in the experiment filed under Rattus norvegicus [8], 8.16%; in the experiment filed under Rattus norvegicus [9] it was 35.5%.

As for `CCCCC(CCCC)N1N=C(c2ccc3ccccc3c2)OCC1=O`, the figures for the inhibition in the experiment filed under Rattus norvegicus [3], in the experiment listed under Rattus norvegicus [4] and in the experiment listed under Rattus norvegicus [5] were 12.8%, 20.3% and 54.6%, respectively. The IC50 in experiment [6] is 600 µM; with A549 it was more than 100 µM; in the experiment on PC-3, 42.5 µM. In addition, the inhibition entry with Saccharomyces cerevisiae [2] is “Active”.

With `CCCCC(CCCC)NNC(=O)c1ccc2c(c1)OCO2`, the inhibition in the experiment filed under Rattus norvegicus [7] was determined as 0%; in the experiment filed under Rattus norvegicus [8] it was 13.8%; in the experiment filed under Rattus norvegicus [9], 62.8%.

For `CCCCC(CCCC)N1N=C(c2ccc(CC)cc2)OCC1=O`, the inhibition entry in the experiment with Saccharomyces cerevisiae [2] was “Active”.

On to `CCCCC(CCCC)NNC(=O)c1cccnc1OCC`, for which the inhibition is 0% in the experiment listed under Rattus norvegicus [7], 6.09% in the experiment filed under Rattus norvegicus [8] and 21.7% in the experiment listed under Rattus norvegicus [9].

In experiment [6], `CCc1ccc(C(=O)NNCCC#N)cc1` registered an IC50 of 240 µM. The values for the inhibition in the experiment listed under Rattus norvegicus [7], in the experiment filed under Rattus norvegicus [8] and in the experiment listed under Rattus norvegicus [9] were 2.8%, 37% and 71.2%, respectively.

The compound `CCCCC(CCCC)NNC(=O)c1ccc(Cl)cc1` yielded an IC50 in [6] of 2610 µM. The inhibition in the experiment listed under Rattus norvegicus [7] stood at 7.52%; in the experiment filed under Rattus norvegicus [8], 2.71%; in the experiment filed under Rattus norvegicus [9], 28.6%.

Turning to `CCCCC(CCCC)NNC(=O)c1ccc2ccccc2c1`, the inhibition in the experiment listed under Rattus norvegicus [7] is 0%; in the experiment filed under Rattus norvegicus [8], 8.47%; in the experiment filed under Rattus norvegicus [9] it was 33.1%.

Regarding `N#CCCN1N=C(c2ccccc2)OCC1=O`, the result with Saccharomyces cerevisiae [2] was Active.

With `CCCCC(CCCC)N1N=C(c2cccnc2OCC)OCC1=O`, the inhibition was 98% with Saccharomyces cerevisiae [2] and “Dose-dependent effect” in the experiment with Saccharomyces cerevisiae [1].
